Bioassay records: PubChem BioAssay, several laboratories
Mdm2 MdmX PPI = inhibitors of human Mdm2-MdmX association, primary screen, cell-based, luminescence, split luciferase, SaOS-2, uHTS | SaOS-2 split-luciferase Mdm2/MdmX complementation | 330,000 tested, 3% active | Protein Mdm4 (Homo sapiens) + E3 ubiquitin-protein ligase Mdm2 (Homo sapiens), … | inhibition, % at 8 µM;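 active = inhibition of at least 50% at 8 µM in the primary screen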
Target sequence (O15151 whole entry, looked up): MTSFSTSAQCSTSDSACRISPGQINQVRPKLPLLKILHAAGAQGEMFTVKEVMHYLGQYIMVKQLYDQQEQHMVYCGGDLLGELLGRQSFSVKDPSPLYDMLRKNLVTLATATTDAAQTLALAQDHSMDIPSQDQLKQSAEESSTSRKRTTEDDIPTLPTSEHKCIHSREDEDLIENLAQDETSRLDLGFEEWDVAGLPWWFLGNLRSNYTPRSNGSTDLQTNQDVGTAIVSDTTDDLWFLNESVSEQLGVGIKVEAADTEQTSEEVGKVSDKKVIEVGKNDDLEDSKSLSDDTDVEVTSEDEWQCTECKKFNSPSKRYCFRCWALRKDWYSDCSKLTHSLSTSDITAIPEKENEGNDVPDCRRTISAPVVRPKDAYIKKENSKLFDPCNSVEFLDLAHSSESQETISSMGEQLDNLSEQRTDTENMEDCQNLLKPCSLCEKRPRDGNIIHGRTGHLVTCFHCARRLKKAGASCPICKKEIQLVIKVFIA
Target sequence (Q00987 whole entry, looked up): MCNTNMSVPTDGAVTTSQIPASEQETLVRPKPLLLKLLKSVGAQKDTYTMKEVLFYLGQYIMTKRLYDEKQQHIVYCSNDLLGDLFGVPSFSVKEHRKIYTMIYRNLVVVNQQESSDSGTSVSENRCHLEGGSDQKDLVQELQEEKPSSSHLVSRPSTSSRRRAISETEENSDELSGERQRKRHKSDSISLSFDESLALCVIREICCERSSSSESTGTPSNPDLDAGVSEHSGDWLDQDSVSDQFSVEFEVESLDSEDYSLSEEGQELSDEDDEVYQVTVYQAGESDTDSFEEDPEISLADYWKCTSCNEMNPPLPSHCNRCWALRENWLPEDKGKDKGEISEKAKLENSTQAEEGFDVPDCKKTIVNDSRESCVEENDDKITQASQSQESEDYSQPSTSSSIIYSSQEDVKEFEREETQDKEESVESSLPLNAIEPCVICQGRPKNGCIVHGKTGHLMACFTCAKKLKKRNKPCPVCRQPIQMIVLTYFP
UPR XBP1 act = activators of adaptive XBP1 UPR arm, primary screen, cell-based, CHO-XBP1 luciferase reporter, luminescence, uHTS; IRE1-XBP1 UPR activation; percent of tunicamycin response, DMSO as zero; activation, % at 20 µM; 330,000 tested, 0.33% active; AID 463104, 2010;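 active = versus positive control, 20 µM dose yields 30% or more activation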
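Signal: luciferase luminescence; Assay system: CHO-XBP1 luciferase reporter cells; Amount: one thousand reporter cells per well; Dosing: 20 µM single concentration, DMSO 1%; Benchmarks: high control tunicamycin 10 µg/mL final, low control DMSO vehicle only; Schedule: 6 h compound exposure at 37 °C, 5% CO2; Evaluation: percent activation relative to tunicamycin reference.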
SKKanGAS inh = S. pyogenes SKKanGAS growth inhibitors in kanamycin, primary screen, streptokinase expression inhibitor project, SKKanGAS strain, BacTiter-Glo luminescence | 6 h | inhibition, % at 7.5 µM | 300,000 tested, 1.3% active;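 active = mean replicate score, as percent of positive control median, at least 50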;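 note: strain carries kanamycin resistance gene driven by streptokinase promoter and grows in 40 µg/ml kanamycin; loss of luminescence reflects streptokinase promoter inhibition or plain growth inhibition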
CSC inhib = cancer stem cell viability inhibitors, primary screen, luminescence; cancer stem cell-like cells viability; inhibition, % at 7.5 µM; 300,000 tested, 1.1% active; AID 2717, 2010; in the data active = inhibition above about 75%; tested in HMLE shEcad cells
Beta cell apopt = inhibitors of cytokine-induced beta cell apoptosis, primary screen, luminescence | INS-1E cytokine-induced death, ATP luminescence, 48 h; percent of positive-control rescue, neutral wells zero | protection from apoptosis, % (test concentration not listed) | 300,000 tested, 0.8% active | AID 435005, 2010;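 active = Every replicate reaches about 75%, or at least half do and their mean reaches it too, limit read from the data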;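 note: higher means more ATP so stronger rescue from cytokine killing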
UPR CHOP act = activators of apoptotic CHOP UPR arm, primary screen, cell-based, CHO-CHOP luciferase reporter, luminescence, uHTS; 330,000 tested, 0.34% active; activation, % at 10 µM; UPR activation; percent of tunicamycin response over DMSO baseline; AID 449763, 2010;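 active = at 10 µM dose, activation of 40% or more, normalized to positive control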
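Assay system: CHO-CHOP cells, stable luciferase reporter of PERK-eIF2a-CHOP signalling / Buffer or medium: F12 plus 10% serum / Compound dosing: one dose, 10 µM in 0.5% DMSO / Times: 6 h compound treatment, 37 °C / Technique: luciferase luminescence / Read-out: % reporter activation, DMSO baseline versus tunicamycin full activation / Benchmarks: tunicamycin and DMSO controls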
Mdm2 MdmX conf = Mdm2-MdmX complex disruptors, retested hits, confirmation, luminescence, single concentration; inhibition, % at 8 µM; 10,000 tested, 55% active; Mdm2-MdmX binding, luminescent assay; shares compounds with Mdm2 MdmX PPI; in the data active = inhibition above about 40%
FLuc counter = full-length luciferase signal inhibition, confirmation, counter-screen for Mdm2/MdmX interaction inhibitor project, cell-based, single concentration, SaOS-2 | SaOS-2 full-length luciferase counterscreen, luminescence | 6,200 tested, 77% active | inhibition, % at 8 µM | shares compounds with Mdm2 MdmX PPI | AID 504607, 2011;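 active = mean inhibition at 8 µM reaching about 37%, which flags the compound as non-specific, limit read from the data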;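 note: p53-null SaOS-2 cells with luciferase driven by a doxycycline-inducible promoter; compound on cells about two nights before reading with doxycycline added after day one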
Large screens that a line does not name were inactive (follow-up assays come after a bar, where shown). A selection: hits, their analogues and other compounds. The true share with any hit is near 4.8%.

O=C(Nc1nc(-c2ccccn2)cs1)c1cc(S(=O)(=O)N2CCOCC2)ccc1F	Mdm2 MdmX PPI 53 (no result: SKKanGAS inh, CSC inhib, Beta cell apopt) | Mdm2 MdmX conf inactive
Cc1cc(C(=O)N/N=C/c2ccc(Cl)c([N+](=O)[O-])c2)c(C)n1-c1ccc(F)cc1	Mdm2 MdmX PPI 96 | Mdm2 MdmX conf 83 | FLuc counter 45
COc1ccc(-c2n[nH]c(C)c2-c2cscn2)c(O)c1	none
CCCCC(=O)NC(c1ccccc1Cl)c1ccc2cccnc2c1O (stereo not drawn)	Mdm2 MdmX PPI 80, SKKanGAS inh 69, CSC inhib 99, Beta cell apopt 106 | Mdm2 MdmX conf 90 | FLuc counter inactive
CCCOc1ccccc1/C=C1\SC(N2CCCCC2)=NC1=O	Mdm2 MdmX PPI 86 (no result: Beta cell apopt) | Mdm2 MdmX conf 62 | FLuc counter 64
O=Cc1c[nH]c2cccc(OCc3ccccc3)c12	Mdm2 MdmX PPI 57.4 (no result: SKKanGAS inh, CSC inhib, Beta cell apopt) | Mdm2 MdmX conf 53.0 | FLuc counter 63.9
COc1ccc(N/N=C(/N=Nc2nc(C)cc(=O)[nH]2)c2ccccc2)cc1	Mdm2 MdmX PPI 54, Beta cell apopt 91 | Mdm2 MdmX conf 77 | FLuc counter inactive
NS(=O)(=O)c1ccc(N=Nc2c(O)ccc3ccccc23)cc1	none
COc1ccc(NC(=O)c2ccc(NC3=NC4CS(=O)(=O)CC4S3)cc2)cc1 (stereo not drawn)	none
Cc1ccc(S(=O)(=O)NC(=O)COc2ccc(Cl)cc2Cl)cc1	none
C=CC[n+]1c(/C=C2\C=Cc3cc(C)ccc3N2CC)ccc2ccccc21	Mdm2 MdmX PPI 84.8, Beta cell apopt 109.3 | Mdm2 MdmX conf 70.0 | FLuc counter inactive
COc1ccc(NC(=O)COC(=O)Cc2coc3cc(OC)ccc23)c(OC)c1	none (no result: SKKanGAS inh)
CCOc1ccc(/C=C2\SC(=S)N(CCC(=O)N(CCO)c3ccccc3)C2=O)cc1	Mdm2 MdmX PPI 65 | Mdm2 MdmX conf inactive
C=C(C)CN(CC)c1nc(N)c2c(N)nc3c(c2c1C#N)CC(=O)N3C12CC3CC(CC(C3)C1)C2	Mdm2 MdmX PPI 84 | Mdm2 MdmX conf 54 | FLuc counter 41
O=C(C1CCCN(c2ncnc3c2nc2n3CCCCC2)C1)N1CCN(c2ccccc2F)CC1 (stereo not drawn)	none
COc1cc(C(=O)N(C)CC(=O)Nc2cccc(F)c2)ccc1OCc1ccccc1	none (no result: CSC inhib)
O=C(Nc1ccccc1)C1C2CCC3C(CCC21)C3(Cl)Cl (stereo not drawn)	none
COc1ccccc1CNC(=O)CCCNC(=O)Cn1cnc2sc(C)c(C)c2c1=O	none
Cn1c(=O)c(C(=O)NCC2CCCO2)c(O)c2ccccc21 (stereo not drawn)	Mdm2 MdmX PPI 78 | Mdm2 MdmX conf 45 | FLuc counter inactive
Cc1ccc(C2CC(c3ccc(Cl)cc3)n3nc(N)nc3N2)cc1 (stereo not drawn)	none
Cc1csc(SCC(=O)c2cc(C)n(Cc3cccs3)c2C)n1	Mdm2 MdmX PPI 66.1 | Mdm2 MdmX conf 78.6 | FLuc counter 106.7
COC(=O)c1cc(=O)n(Cc2ccc(OC)c(OC)c2)c(=Nc2ccc(F)cc2)s1	Mdm2 MdmX PPI 76, CSC inhib 97 | Mdm2 MdmX conf inactive | FLuc counter 98
CC[C@]12c3[nH]c4cc(-c5ccco5)ccc4c3CCN1C(=O)[C@@H](CC(=O)NCC13CC4CC(CC(C4)C1)C3)C[C@@H]2C(=O)N1CCN(C(=O)c2ccco2)CC1	none (no result: SKKanGAS inh, CSC inhib, Beta cell apopt)
CCCCOc1ccc(/C=N/Nc2cc(N3CCOCC3)nc(C)n2)cc1	none
CCOC(=O)c1c(C)[nH]c(C(=O)CSc2nnnn2-c2ccc(C)cc2)c1C	Mdm2 MdmX PPI 66 | Mdm2 MdmX conf inactive
O=c1[nH]nc(Sc2ncnc3sccc23)n1CCc1ccccc1	Mdm2 MdmX PPI 85 | Mdm2 MdmX conf 43 | FLuc counter inactive
NC(N)=N/N=C/c1ccc(OCc2ccccc2)c(OCc2ccccc2)c1	Mdm2 MdmX PPI 96, SKKanGAS inh inconclusive, UPR CHOP act 63 | Mdm2 MdmX conf 67 | FLuc counter 65
CN(C)S(=O)(=O)Oc1ccsc1C(=O)Nc1ccc(Cl)c(Cl)c1	none
CCCCCC(=O)Nc1ccc2oc(-c3cncc(Br)c3)nc2c1	Mdm2 MdmX PPI 58 | Mdm2 MdmX conf inactive
CCOC(=O)C1=C(C)NC(C)=C(C(=O)OCC)C1C(=O)OCC(=O)NCc1ccc(F)cc1	none (no result: SKKanGAS inh)
CCCNC(=S)N1CCC(NC(=O)c2ccc(C)cc2)CC1	none
CCOC(=O)c1c(C)oc2cc(Cl)c(O)c(CN(C)C)c12	none
COc1ccc(NC(=O)c2nnn(CC(=O)Nc3ccccc3OC)c2N)c(OC)c1	Mdm2 MdmX PPI 67.7 | Mdm2 MdmX conf inactive
CN(C)c1ccc(Nc2ncnc3ccc(Br)cc23)cc1	Mdm2 MdmX PPI 78 | Mdm2 MdmX conf 68 | FLuc counter 37
Nc1nc(Nc2ccccc2)nc(NCc2ccco2)c1[N+](=O)[O-]	none
COc1ccc(-n2nc(C(=O)NCCCN3CCCC3=O)c3c4ccccc4n(C)c3c2=O)cc1Cl	none
COc1ccc(Nc2sc(C(=O)Nc3cccc(Cl)c3)c(N)c2C(=O)Nc2ccccc2OC)cc1	none (no result: Mdm2 MdmX PPI, UPR XBP1 act, UPR CHOP act)
Cc1cc2c(cc1C)N(C(=O)CSC1=NCCS1)C(C)(C)c1ssc(=S)c1-2	none (no result: CSC inhib)
O=C(Nc1nc2ccccc2[nH]1)c1ccccc1F	Mdm2 MdmX PPI 82, SKKanGAS inh 80, CSC inhib 124, Beta cell apopt 89 | Mdm2 MdmX conf 81 | FLuc counter 38
Cc1nn(-c2ccc(F)cc2)c(Cl)c1/C=C1\C(=O)Nc2ccccc21	Mdm2 MdmX PPI 59.2, CSC inhib 78.6 (no result: SKKanGAS inh) | Mdm2 MdmX conf 61.8 | FLuc counter 67.9
Cc1c(C(=O)N/N=C/c2ccc(Cl)cc2)[nH]c2ccc(Cl)cc12	Mdm2 MdmX PPI 63, SKKanGAS inh 56 | Mdm2 MdmX conf 62 | FLuc counter 91
Cn1cc(CN2CCC(C(=O)Nc3ccc(Oc4ccccc4F)cc3)CC2)cn1	none (no result: CSC inhib, Beta cell apopt)
Clc1ncnc2scc(C3COc4ccccc4O3)c12 (stereo not drawn)	Mdm2 MdmX PPI 51.8 | Mdm2 MdmX conf inactive
CN(CC(=O)Nc1ccccc1Cl)C(=O)COC(=O)CCN1C(=O)C2CC=CCC2C1=O (stereo not drawn)	none
